Columns and labels:
Assay type in all cases: functional, organism-based
Plasmodium falciparum [1] = assay: Antiplasmodial activity against multidrug-sensitive Plasmodium falciparum 3D7 after 18 hrs by [3H]hypoxanthine incorporation assay
Outline: (§1)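 Reference strains (multidrug-resistant V1S, drug-sensitive 3D7) in RPMI 1640 with 15% human serum. Threefold drug dilutions; 0.5% parasitemia, 1.5% hematocrit; 66 h at 37°C under 5% O2/5% CO2/90% N2, then [3H]hypoxanthine added for 18 h, freeze-thaw lysis, counting. IC50 by nonlinear regression of dose-response; four determinations per strain.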

Plasmodium falciparum [2] = assay: Antiplasmodial activity against Plasmodium falciparum clinical isolate after 18 hrs by [3H]hypoxanthine incorporation assay
Outline: (§2)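 Kenyan field isolates, culture-adapted in long term (some cryopreserved first), grown in RPMI 1640 with 15% human serum, HEPES, bicarbonate, glutamine and pABA. Genotyped at pfcrt 76 and pfmdr1 86 from dried blood spots. Threefold dilutions; 0.5% parasitemia, 1.5% hematocrit; 66 h at 37°C in 5% O2/5% CO2/90% N2, then [3H]hypoxanthine for 18 h. IC50 by nonlinear regression; each isolate measured twice.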

Plasmodium falciparum [3] = assay: Antiplasmodial activity against Plasmodium falciparum harboring mutant pfcrt-76 gene after 18 hrs by [3H]hypoxanthine incorporation assay; outline: as §2
Plasmodium falciparum [4] = assay: Antiplasmodial activity against multidrug-resistant Plasmodium falciparum […] after 18 hrs by [3H]hypoxanthine incorporation assay; outline: as §1
Plasmodium falciparum [5] = assay: Antiplasmodial activity against Plasmodium falciparum harboring mutant pfmdr-1-86 gene after 18 hrs by [3H]hypoxanthine incorporation assay; outline: as §2
Plasmodium falciparum [6] = assay: Antiplasmodial activity against Plasmodium falciparum harboring wild type pfmdr-1-86 gene after 18 hrs by [3H]hypoxanthine incorporation assay; outline: as §2
Plasmodium falciparum [7] = assay: Antiplasmodial activity against Plasmodium falciparum harboring mutant pfcrt-76 and mutant pfmdr-1-86 gene after 18 hrs by [3H]hypoxanthine incorporation assay; outline: as §2
Plasmodium falciparum [8] = assay: Antiplasmodial activity against Plasmodium falciparum harboring wild type and mutant pfcrt-76 gene after 18 hrs by [3H]hypoxanthine incorporation assay; outline: as §2
Plasmodium falciparum [9] = assay: Antiplasmodial activity against Plasmodium falciparum harboring mutant pfcrt-76 and wild type pfmdr-1-86 gene after 18 hrs by [3H]hypoxanthine incorporation assay; outline: as §2
Plasmodium falciparum [10] = assay: Antiplasmodial activity against Plasmodium falciparum harboring wild type and mutant pfmdr-1-86 gene after 18 hrs by [3H]hypoxanthine incorporation assay; outline: as §2
Plasmodium falciparum [11] = assay: Antiplasmodial activity against Plasmodium falciparum harboring wild type pfcrt-76 and wild type pfmdr-1-86 gene after 18 hrs by [3H]hypoxanthine incorporation assay; outline: as §2
Plasmodium falciparum [12] = assay: Antiplasmodial activity against Plasmodium falciparum harboring wild type pfcrt-76 and mutant pfmdr-1-86 gene after 18 hrs by [3H]hypoxanthine incorporation assay; outline: as §2
Plasmodium falciparum [13] = assay: Antiplasmodial activity against Plasmodium falciparum harboring wild type pfcrt-76 gene after 18 hrs by [3H]hypoxanthine incorporation assay; outline: as §2

Structure (SMILES)	IC50 (Plasmodium falciparum [1]) [nM]	IC50 (Plasmodium falciparum [2]) [nM]	IC50 (Plasmodium falciparum [3]) [nM]	IC50 (Plasmodium falciparum [4]) [nM]	IC50 (Plasmodium falciparum [5]) [nM]	IC50 (Plasmodium falciparum [6]) [nM]	IC50 (Plasmodium falciparum [7]) [nM]	IC50 (Plasmodium falciparum [8]) [nM]	IC50 (Plasmodium falciparum [9]) [nM]	IC50 (Plasmodium falciparum [10]) [nM]	IC50 (Plasmodium falciparum [11]) [nM]	IC50 (Plasmodium falciparum [12]) [nM]	IC50 (Plasmodium falciparum [13]) [nM]
C[C@H]1[C@@H](O)O[C@@H]2O[C@@]3(C)CC[C@H]4[C@H](C)CC[C@@H]1[C@@]24OO3 [ARTENIMOL]	2	2	< 25	2	2	3	–	–	–	–	–	–	–
CCN(CC)CCCC(C)Nc1ccnc2cc(Cl)ccc12 (configuration not stated) [CHLOROQUINE]	–	–	57	–	–	–	72	21	54	–	–	–	–
CCCCN(CCCC)CC(O)c1cc(Cl)cc2c1-c1ccc(Cl)cc1/C2=C/c1ccc(Cl)cc1 (configuration not stated) [LUMEFANTRINE]	96	50	43	24	43	124	31	67	99	57	173	63	–
Clc1ccc2c(N3CCN(CCCN4CCN(c5ccnc6cc(Cl)ccc56)CC4)CC3)ccnc2c1 [PIPERAQUINE]	27	32	38	42	–	–	–	–	–	–	–	–	35

Source: ChEMBL document CHEMBL1649283, “In vitro activities of piperaquine, lumefantrine, and dihydroartemisinin in Kenyan Plasmodium falciparum isolates and polymorphisms in pfcrt and pfmdr1” (Antimicrob Agents Chemother, 2009)
